Laboratory results as given in ChEMBL document CHEMBL1133370, “N-(sulfonamido)alkyl[tetrahydro-1H-benzo[e]indol-2-yl]amines: potent antagonists of human neuropeptide Y Y5 receptor” (Bioorg Med Chem Lett, 2000).

These compounds were tested against T1, Neuropeptide Y receptor type 5 (Homo sapiens, UniProt Q15761) (assay: Binding affinity for human Neuropeptide Y receptor type 5 in HEK293 cells).
T1 sequence (Q15761 whole entry): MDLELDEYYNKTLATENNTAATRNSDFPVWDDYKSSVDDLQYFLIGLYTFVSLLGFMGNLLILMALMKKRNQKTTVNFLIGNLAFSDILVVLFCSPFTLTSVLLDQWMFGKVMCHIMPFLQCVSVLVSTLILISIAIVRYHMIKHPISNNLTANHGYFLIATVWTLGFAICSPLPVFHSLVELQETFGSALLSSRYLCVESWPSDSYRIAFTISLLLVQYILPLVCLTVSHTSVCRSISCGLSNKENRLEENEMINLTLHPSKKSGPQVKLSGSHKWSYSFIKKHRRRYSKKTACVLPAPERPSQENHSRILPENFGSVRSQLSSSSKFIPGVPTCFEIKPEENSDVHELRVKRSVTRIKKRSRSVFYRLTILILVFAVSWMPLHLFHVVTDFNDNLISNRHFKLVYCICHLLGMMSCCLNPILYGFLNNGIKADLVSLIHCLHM
Format: cell-based
Summary of the method: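 Membranes from HEK293 cells stably transfected with human NPY5 cDNA, prepared in 20 mM HEPES buffer with NaCl, 0.22 mM KH2PO4, 1.3 mM CaCl2, 0.8 mM MgSO4, pH 7.4. Centrifuged, washed, membrane radioactivity gamma-counted. Non-specific binding with 300 nM NPY. IC50 is 50% inhibition of specific binding, averaged over ≥2 experiments.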

IC50 [nM]	SMILES
> 1000	COc1ccc2c(c1)CCC1N=C(NC(C)=O)CC21 (stereo not drawn)
202	N[C@@H](CCCCNS(=O)(=O)c1ccccc1F)C(=O)NC1=NC2CCc3cc(F)ccc3C2C1 (stereo partly drawn)
91	COc1ccc2c(c1)CCC1N=C(NC(=O)[C@H]3CC[C@H](CNS(=O)(=O)c4ccccc4)CC3)CC21 (stereo partly drawn)
~1000	COc1ccc2c(c1)CCC(NCCc1ccc(OC)c(OC)c1)C2Cc1ccccc1 (stereo not drawn)
121	COc1ccc2c(c1)CCC1N=C(NC(=O)[C@H]3CC[C@H](CNS(=O)(=O)c4ccccc4F)CC3)CC21 (stereo partly drawn)
9	O=C(NC1=NC2CCc3cc(O)ccc3C2C1)[C@H]1CC[C@H](CNS(=O)(=O)c2ccccc2)CC1 (stereo partly drawn)
57	COc1ccc2c(c1)CCC1N=C(NC[C@H]3CC[C@H](CNS(=O)(=O)c4ccccc4)CC3)CC21 (stereo partly drawn)
111	O=C(NC1=NC2CCc3cc(Cl)ccc3C2C1)[C@H]1CC[C@H](CNS(=O)(=O)c2ccccc2)CC1 (stereo partly drawn)
35	COc1ccc2c(c1)CCC1N=C(NC[C@H]3CC[C@H](CNS(=O)(=O)c4ccccc4F)CC3)CC21 (stereo partly drawn)
54	O=S(=O)(NC[C@H]1CC[C@H](CNC2=NC3CCc4cc(Cl)ccc4C3C2)CC1)c1ccccc1 (stereo partly drawn)
60	O=C(NC1=NC2CCc3ccccc3C2C1)[C@H]1CC[C@H](CNS(=O)(=O)c2ccccc2)CC1 (stereo partly drawn)
1	O=S(=O)(NC[C@H]1CC[C@H](CNC2=NC3CCc4cc(O)ccc4C3C2)CC1)c1ccccc1 (stereo partly drawn)
39	O=S(=O)(NC[C@H]1CC[C@H](CNC2=NC3CCc4ccccc4C3C2)CC1)c1ccccc1 (stereo partly drawn)
